From ChEMBL document CHEMBL1157684, “2-Thienyl-4-furyl-6-aryl pyridine derivatives: synthesis, topoisomerase I and II inhibitory activity, cytotoxicity, and structure-activity relationship study” (Bioorg Med Chem, 2010)
Counter-ions that a name gives are not always drawn. Calls of active or inactive are those of the source. No cut-off for these calls is given here.

Experiments:
[1] = tested on: HCT-15; experiment: Cytotoxicity against human HCT15 cells after 4 days by ELISA reader assay; format: functional, cell-based; settings: HCT-15, 96 h
How it was run: (§1)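 Cells grown per supplier, seeded at 2–4 × 10⁴ per well, left overnight in medium with 10% FBS at 37 °C under 5% CO₂, then exposed to compounds. WST (cell counting kit-8) reagent added for a further 4 h, absorbance read at 450 nm. IC50 from four-parameter logistic fit; mean ± S.D. of three experiments, each in triplicate.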

[2] = tested on: K562; experiment: Cytotoxicity against human K562 cells after 4 days by ELISA reader assay; format: functional, cell-based; settings: K562, 96 h; how it was run: as §1
[3] = tested on: DU-145; experiment: Cytotoxicity against human DU145 cells after 4 days by ELISA reader assay; format: functional, cell-based; settings: DU-145, 96 h; how it was run: as §1
[4] = molecular target: DNA topoisomerase 2-alpha (Homo sapiens) (UniProt P11388); experiment: Inhibition of human DNA topoisomerase 2alpha-mediated relaxation of supercoiled pBR322 DNA at 100 uM after 30 mins by agarose gel electrophoresis
DNA topoisomerase 2-alpha (Homo sapiens), sequence (P11388 whole entry): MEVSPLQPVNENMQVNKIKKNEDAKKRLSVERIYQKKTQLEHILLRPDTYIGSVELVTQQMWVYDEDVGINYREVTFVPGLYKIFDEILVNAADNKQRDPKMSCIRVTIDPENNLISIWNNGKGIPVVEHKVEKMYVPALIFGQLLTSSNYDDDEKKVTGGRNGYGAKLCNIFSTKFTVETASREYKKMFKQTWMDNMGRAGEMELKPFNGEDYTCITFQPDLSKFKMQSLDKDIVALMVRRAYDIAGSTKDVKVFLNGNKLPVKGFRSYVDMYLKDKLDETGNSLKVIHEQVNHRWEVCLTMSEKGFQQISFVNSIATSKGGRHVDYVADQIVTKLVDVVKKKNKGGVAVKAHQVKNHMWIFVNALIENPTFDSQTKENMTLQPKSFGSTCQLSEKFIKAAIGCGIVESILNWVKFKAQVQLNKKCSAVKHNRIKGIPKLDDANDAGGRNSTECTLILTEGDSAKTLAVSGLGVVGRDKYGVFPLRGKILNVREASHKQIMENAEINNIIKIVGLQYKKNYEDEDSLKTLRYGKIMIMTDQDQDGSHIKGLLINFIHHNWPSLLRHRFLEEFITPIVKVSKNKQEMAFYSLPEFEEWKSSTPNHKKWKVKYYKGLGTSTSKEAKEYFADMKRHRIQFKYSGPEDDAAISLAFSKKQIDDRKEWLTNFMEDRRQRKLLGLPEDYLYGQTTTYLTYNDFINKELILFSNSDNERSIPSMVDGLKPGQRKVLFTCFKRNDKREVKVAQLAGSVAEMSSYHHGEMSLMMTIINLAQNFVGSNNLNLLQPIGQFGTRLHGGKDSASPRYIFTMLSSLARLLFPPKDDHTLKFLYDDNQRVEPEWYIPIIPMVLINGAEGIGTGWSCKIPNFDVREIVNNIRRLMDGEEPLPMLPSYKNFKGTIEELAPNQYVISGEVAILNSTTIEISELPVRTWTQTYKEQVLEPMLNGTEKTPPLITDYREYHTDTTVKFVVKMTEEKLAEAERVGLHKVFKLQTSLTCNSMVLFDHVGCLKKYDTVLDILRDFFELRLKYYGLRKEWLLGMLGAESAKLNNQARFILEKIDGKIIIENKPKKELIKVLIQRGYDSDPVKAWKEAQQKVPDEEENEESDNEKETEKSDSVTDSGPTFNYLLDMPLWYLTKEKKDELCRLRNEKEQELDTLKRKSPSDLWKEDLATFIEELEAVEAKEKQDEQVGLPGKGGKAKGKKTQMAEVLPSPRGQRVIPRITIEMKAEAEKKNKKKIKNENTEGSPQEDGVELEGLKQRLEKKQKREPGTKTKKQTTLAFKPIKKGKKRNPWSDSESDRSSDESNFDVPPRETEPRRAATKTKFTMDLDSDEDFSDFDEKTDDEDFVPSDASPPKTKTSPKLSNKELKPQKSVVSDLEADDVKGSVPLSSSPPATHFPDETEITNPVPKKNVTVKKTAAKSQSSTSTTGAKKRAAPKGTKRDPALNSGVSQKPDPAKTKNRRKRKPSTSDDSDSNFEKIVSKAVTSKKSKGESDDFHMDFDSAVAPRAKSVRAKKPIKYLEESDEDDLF
How it was run: (§2)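 Human topo IIα (1 unit) with 200 ng supercoiled pBR322, 30 min at 30 °C in 10 mM Tris–HCl pH 7.9, 50 mM NaCl, 50 mM KCl, 5 mM MgCl2, 1 mM EDTA, 1 mM ATP plus BSA. Products run on 1% agarose in TAE at 25 V for 4 h, ethidium-stained, supercoiled DNA quantified under UV.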

[5] = tested on: MCF7; experiment: Cytotoxicity against human MCF7 cells after 4 days by ELISA reader assay; format: functional, cell-based; settings: MCF7, 96 h; how it was run: as §1
[6] = molecular target: T1, DNA topoisomerase 1 (Homo sapiens) (UniProt P11387); experiment: Inhibition of human recombinant DNA topoisomerase 1-mediated relaxation of supercoiled pBR322 DNA at 20 uM after 30 mins by agarose gel electrophoresis
T1 sequence (whole entry): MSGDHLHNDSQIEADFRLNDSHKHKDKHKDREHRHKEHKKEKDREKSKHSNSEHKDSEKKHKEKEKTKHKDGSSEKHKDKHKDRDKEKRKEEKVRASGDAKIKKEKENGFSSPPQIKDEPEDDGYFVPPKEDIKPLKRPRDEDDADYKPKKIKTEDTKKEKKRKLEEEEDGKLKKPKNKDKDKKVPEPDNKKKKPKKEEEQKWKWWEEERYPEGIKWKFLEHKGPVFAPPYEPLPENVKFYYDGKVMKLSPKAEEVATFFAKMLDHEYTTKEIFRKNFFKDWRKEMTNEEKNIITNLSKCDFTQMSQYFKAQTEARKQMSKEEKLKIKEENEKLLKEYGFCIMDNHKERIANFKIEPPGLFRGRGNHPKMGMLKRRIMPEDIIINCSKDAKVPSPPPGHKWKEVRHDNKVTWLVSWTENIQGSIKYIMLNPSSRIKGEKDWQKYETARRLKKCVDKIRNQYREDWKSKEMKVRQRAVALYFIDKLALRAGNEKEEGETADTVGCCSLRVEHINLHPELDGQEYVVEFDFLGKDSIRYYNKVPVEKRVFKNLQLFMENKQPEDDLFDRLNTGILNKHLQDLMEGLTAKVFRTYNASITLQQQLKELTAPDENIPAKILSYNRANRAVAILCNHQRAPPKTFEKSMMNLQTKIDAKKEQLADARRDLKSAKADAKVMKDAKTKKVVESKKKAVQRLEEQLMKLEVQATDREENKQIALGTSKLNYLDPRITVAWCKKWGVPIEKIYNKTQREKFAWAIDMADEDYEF
How it was run: (§3)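 Recombinant human topo I (0.4 units) with 100 ng supercoiled pBR322, 30 min at 37 °C in 10 mM Tris–HCl pH 7.9, 150 mM NaCl, 0.1% BSA, 1 mM spermidine, 5% glycerol. Compounds from 20 mM DMSO stock. Products run on 1% agarose in TAE, 15 V for 7 h, ethidium-stained, bands quantified under UV.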

[7] = molecular target: T1, DNA topoisomerase 1 (Homo sapiens); experiment: Inhibition of human recombinant DNA topoisomerase 1-mediated relaxation of supercoiled pBR322 DNA at 100 uM after 30 mins by agarose gel electrophoresis; how it was run: as §3
[8] = molecular target: DNA topoisomerase 2-alpha (Homo sapiens) (UniProt P11388); experiment: Inhibition of human DNA topoisomerase 2alpha-mediated relaxation of supercoiled pBR322 DNA at 20 uM after 30 mins by agarose gel electrophoresis; how it was run: as §2
[9] = tested on: HeLa; experiment: Cytotoxicity against human HeLa cells after 4 days by ELISA reader assay; format: functional, cell-based; settings: 96 h; how it was run: as §1

SMILES | IC50 [1] [µM] | IC50 [2] [µM] | IC50 [3] [µM] | inhibition [4] [%] | IC50 [5] [µM] | inhibition [6] | inhibition [7] [%] | inhibition [8] [%] | IC50 [9] [µM]
COc1cccc2c1C(=O)c1c(O)c3c(c(O)c1C2=O)C[C@@](O)(C(=O)CO)C[C@@H]3O[C@H]1C[C@H](N)[C@H](O)[C@H](C)O1 [DOXORUBICIN HYDROCHLORIDE] | 2.12 | 2.5 | 1.5 | – | – | – | – | – | –
Clc1cccc(-c2cc(-c3ccoc3)cc(-c3ccc(Cl)s3)n2)c1 | 0.95 | 22.1 | 23 | 54 | 2.92 | inactive | 2.1 | 50.6 | 23.7
Clc1ccc(-c2cc(-c3ccoc3)cc(-c3cccnc3)n2)s1 | 0.72 | 18.7 | 18.5 | 60.8 | 3.48 | inactive | 2 | 40.9 | 20
Cc1ccsc1-c1cc(-c2ccco2)cc(-c2ccc(Cl)cc2)n1 | 0.71 | 20.7 | 26.7 | 56.3 | 0.89 | inactive | 1 | 17.8 | 24.5
Cc1ccsc1-c1cc(-c2ccc(Cl)o2)cc(-c2ccco2)n1 | 26.3 | 10.6 | 27.3 | 61.1 | 5.57 | inactive | 7.8 | 30.7 | 22.2
Cc1ccsc1-c1cc(-c2ccc(Cl)o2)cc(-c2cccnc2)n1 | > 50 | 12.3 | 30.8 | 57.2 | 5.81 | inactive | 21.4 | 25.5 | > 50
Cc1ccsc1-c1cc(-c2ccc(Cl)o2)cc(-c2cccc(Cl)c2)n1 | 26.4 | 13.4 | 20.5 | 51.5 | 18.8 | inactive | 5.9 | 35.7 | 24.8
Clc1ccc(-c2cc(-c3ccc(Cl)o3)cc(-c3ccc(Cl)s3)n2)cc1 | 25.3 | 19.3 | 23 | 59.8 | 12.6 | inactive | 2.2 | 42.7 | 25.1
Cc1ccsc1-c1cc(-c2ccoc2)cc(-c2ccc(Cl)cc2)n1 | 2.99 | 19.6 | 20.1 | 33.8 | 20.3 | 10.6% | 85.9 | 8.1 | 17.4
Cc1ccsc1-c1cc(-c2ccc(Cl)o2)cc(-c2ccc(Cl)cc2)n1 | 30.3 | 15.6 | 21.9 | 59.8 | 15.3 | inactive | 5.1 | 40.4 | 29.3
Cc1ccc(-c2cc(-c3ccoc3)cc(-c3ccc(Cl)s3)n2)cc1 | 1.17 | 17.9 | 25.3 | 50.3 | 5.34 | inactive | 0 | 53.6 | 28.7
Cc1ccccc1-c1cc(-c2ccoc2)cc(-c2ccc(Cl)s2)n1 | 0.99 | 12.3 | 18.5 | 60.7 | 1.43 | inactive | 4.6 | 49.2 | 19
Clc1ccc(-c2cc(-c3ccco3)nc(-c3ccc(Cl)s3)c2)o1 | > 50 | 22.5 | 27.7 | 53.8 | 16.9 | inactive | 23.1 | 39.9 | > 50
Cc1cccc(-c2cc(-c3ccoc3)cc(-c3ccc(Cl)s3)n2)c1 | 0.88 | 13.7 | 20.3 | 50.2 | 3.99 | inactive | 2.6 | 37.6 | 23.6
COc1cc([C@@H]2c3cc4c(cc3[C@@H](O[C@@H]3O[C@@H]5CO[C@@H](C)O[C@H]5[C@H](O)[C@H]3O)[C@H]3COC(=O)[C@H]23)OCO4)cc(OC)c1O [ETOPOSIDE] | 1.09 | 2.41 | 1.3 | – | 1.89 | – | – | 28.9 | 1.29
Clc1ccc(-c2cc(-c3ccco3)cc(-c3ccc(Cl)s3)n2)cc1 | 1.08 | 10.5 | 14.8 | 53.3 | 1.52 | 42.9% | 53.1 | 48.4 | 17
Cc1ccc(-c2cc(-c3ccoc3)cc(-c3ccc(Cl)s3)n2)o1 | 0.79 | 12.7 | 33.4 | 60.5 | 1.9 | inactive | 13.2 | 54 | 26.5
Clc1ccc(-c2cc(-c3ccoc3)cc(-c3ccccn3)n2)s1 | 1.27 | 20 | 20.5 | 49.6 | 3.36 | inactive | 3.1 | 38.9 | 21.6
Cc1ccsc1-c1cc(-c2ccco2)cc(-c2ccccc2Cl)n1 | 0.54 | 25.4 | 29.9 | 33.2 | 14.2 | inactive | 2 | 3.5 | 24
CC[C@@]1(O)C(=O)OCc2c1cc1n(c2=O)Cc2cc3ccccc3nc2-1 [CAMPTOTHECIN] | 0.76 | – | 0.66 | – | 0.06 | – | – | – | –
Cc1ccc(-c2cc(-c3ccc(Cl)o3)cc(-c3ccc(Cl)s3)n2)cc1 | > 50 | 21.4 | > 50 | 58.6 | 3.04 | inactive | 14.2 | 41.1 | > 50
Clc1ccc(-c2cc(-c3ccoc3)cc(-c3ccc(Cl)s3)n2)cc1 | 0.64 | 19.6 | 29.5 | 62.7 | 2.6 | inactive | 2.3 | 56.9 | 16.5
Clc1ccc(-c2cc(-c3ccoc3)cc(-c3ccccc3Cl)n2)s1 | 1.1 | 15.8 | 16.4 | 49.5 | 7.36 | inactive | 0 | 37.6 | 19
Clc1ccc(-c2cc(-c3ccoc3)cc(-c3ccco3)n2)s1 | 1.28 | 16.2 | 17.2 | 49.1 | 4.74 | inactive | 9.6 | 48.6 | 22.7
Clc1cccc(-c2cc(-c3ccc(Cl)o3)cc(-c3ccc(Cl)s3)n2)c1 | > 50 | 19.6 | 21.6 | 53.8 | 15.1 | inactive | 13.3 | 40.7 | 25.2
